These results are taken from ChEMBL document CHEMBL1142412, “Bis-(-)-nor-meptazinols as novel nanomolar cholinesterase inhibitors with high inhibitory potency on amyloid-beta aggregation” (J Med Chem, 2008).

SMILES strings stand for the structures.

The species named for one experiment is Mus musculus. The experiment can be described thus: Selectivity for mouse brain AChE over mouse serum BChE. Type of experiment: tissue-based.
The next experiment concerns the target Cholinesterase (Mus musculus, UniProt Q03311). The experiment can be described thus: Inhibition of mouse serum BChE. An outline of the steps: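 Modified Ellman assay with mouse serum as the enzyme source. Inhibitor at several concentrations, preincubated 20 min at 37 °C with DTNB. Substrate butyrylthiocholine iodide 0.05 mM. ΔA412 read at 25 °C. IC50 by nonlinear regression of log concentration–response. Mean ± SEM of at least three independent measures.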

In experiment [1] the target is T1, Acetylcholinesterase (Mus musculus, UniProt P21836).
T1 sequence (P21836 whole entry): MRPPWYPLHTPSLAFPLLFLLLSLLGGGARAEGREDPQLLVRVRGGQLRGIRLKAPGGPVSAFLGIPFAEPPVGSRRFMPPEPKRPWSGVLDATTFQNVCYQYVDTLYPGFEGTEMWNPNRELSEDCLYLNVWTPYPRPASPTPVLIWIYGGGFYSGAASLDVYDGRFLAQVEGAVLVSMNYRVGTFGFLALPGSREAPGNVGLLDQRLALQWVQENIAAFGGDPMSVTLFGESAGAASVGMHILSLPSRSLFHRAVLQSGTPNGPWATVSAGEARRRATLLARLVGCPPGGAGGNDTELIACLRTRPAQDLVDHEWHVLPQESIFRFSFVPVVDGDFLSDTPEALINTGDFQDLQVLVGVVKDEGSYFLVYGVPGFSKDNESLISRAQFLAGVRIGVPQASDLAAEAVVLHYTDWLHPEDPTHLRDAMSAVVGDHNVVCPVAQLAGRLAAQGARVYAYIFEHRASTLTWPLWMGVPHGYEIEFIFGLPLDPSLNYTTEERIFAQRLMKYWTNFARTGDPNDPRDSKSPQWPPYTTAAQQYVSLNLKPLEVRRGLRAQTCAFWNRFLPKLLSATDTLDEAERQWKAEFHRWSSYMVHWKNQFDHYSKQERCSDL
The experiment is described as follows: Inhibition of mouse brain AChE.

For experiment [2], the target named is T2, Acetylcholinesterase (Homo sapiens, UniProt P22303). The experiment is described as follows: Inhibition of human recombinant AChE-induced amyloid beta aggregation at 200 uM by thioflavin T fluorescence method. An outline of the steps: (§1)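 Aβ(1–40), stock from HFIP, dissolved in DMSO, final 230 µM, incubated 48 h at room temperature in 0.215 M sodium phosphate pH 8.0 with human recombinant AChE (final 2.3 µM, Aβ:AChE 100:1) ± inhibitor. […] Run in duplicate.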
T2 sequence (P22303 whole entry): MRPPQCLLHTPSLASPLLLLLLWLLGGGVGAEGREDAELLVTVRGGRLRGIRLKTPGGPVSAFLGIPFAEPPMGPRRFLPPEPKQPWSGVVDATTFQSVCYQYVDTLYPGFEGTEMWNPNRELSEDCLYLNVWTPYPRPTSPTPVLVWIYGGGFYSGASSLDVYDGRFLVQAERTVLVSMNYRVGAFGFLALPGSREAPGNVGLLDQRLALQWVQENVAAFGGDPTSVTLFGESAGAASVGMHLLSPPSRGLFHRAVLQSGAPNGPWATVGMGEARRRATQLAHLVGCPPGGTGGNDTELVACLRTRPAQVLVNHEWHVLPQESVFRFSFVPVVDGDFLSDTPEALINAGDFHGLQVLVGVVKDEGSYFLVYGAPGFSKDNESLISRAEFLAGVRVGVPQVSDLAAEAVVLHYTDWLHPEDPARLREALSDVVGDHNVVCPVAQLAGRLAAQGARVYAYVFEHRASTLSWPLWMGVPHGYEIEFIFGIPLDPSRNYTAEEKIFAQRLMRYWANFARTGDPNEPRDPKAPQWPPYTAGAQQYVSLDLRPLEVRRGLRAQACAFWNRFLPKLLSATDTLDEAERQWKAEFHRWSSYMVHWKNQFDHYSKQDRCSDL

Experiment [3] deals with T2, Acetylcholinesterase. The experiment can be described thus: Inhibition of human recombinant AChE-induced amyloid beta aggregation at 100 uM by thioflavin T fluorescence method. In short, it runs like this:
as §1

Experiment [4] addresses T2, Acetylcholinesterase. The experiment is described as follows: Inhibition of human recombinant AChE-induced amyloid beta aggregation by thioflavin T fluorescence method. In short, it runs like this: as §1

Cholinesterase, sequence (Q03311 whole entry): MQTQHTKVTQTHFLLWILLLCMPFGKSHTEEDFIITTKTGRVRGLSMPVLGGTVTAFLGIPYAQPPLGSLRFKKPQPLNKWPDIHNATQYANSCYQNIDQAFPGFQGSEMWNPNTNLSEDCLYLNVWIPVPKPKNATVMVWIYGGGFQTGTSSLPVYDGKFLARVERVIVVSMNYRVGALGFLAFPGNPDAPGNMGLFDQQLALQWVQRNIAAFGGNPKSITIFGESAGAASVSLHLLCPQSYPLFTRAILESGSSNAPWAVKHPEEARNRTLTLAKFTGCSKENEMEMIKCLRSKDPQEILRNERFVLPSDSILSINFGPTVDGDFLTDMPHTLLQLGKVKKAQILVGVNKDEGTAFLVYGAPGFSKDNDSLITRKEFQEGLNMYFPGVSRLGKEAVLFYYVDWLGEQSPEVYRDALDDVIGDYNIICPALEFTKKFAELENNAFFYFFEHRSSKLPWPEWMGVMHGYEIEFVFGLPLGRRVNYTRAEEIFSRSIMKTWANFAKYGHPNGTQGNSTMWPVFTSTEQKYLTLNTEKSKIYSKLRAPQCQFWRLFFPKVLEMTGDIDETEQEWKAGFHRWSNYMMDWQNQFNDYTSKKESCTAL

A word on the IC50: it is the midpoint of a concentration-inhibition curve. Consider `CCC1(c2cccc(O)c2)CCCCN(CCCCCN2CCCC[C@@](CC)(c3cccc(O)c3)C2)C1` (single isomer, unassigned; (-)), for which the Ratio IC50 in the experiment listed under Mus musculus is 0.048. Further, the IC50 worked out at 0.192 µM against Cholinesterase and 1 µM against Acetylcholinesterase [1].

A word on the inhibition: it is the percentage by which the read-out fell short of the control. Regarding `CC[C@@]1(c2cccc(O)c2)CCCCN(CCCCCCCCN2CCCC[C@@](CC)(c3cccc(O)c3)C2)C1`, the Ratio IC50 in the experiment filed under Mus musculus came to 0.8. Further, the results for the inhibition at Acetylcholinesterase [2] and at Acetylcholinesterase [3] were 15.2% and 0%, respectively.

With `CCC1(c2cccc(O)c2)CCCCN(C)C1` (single isomer, unassigned; (-)) [MEPTAZINOL], the Ratio IC50 in the experiment filed under Mus musculus worked out at 0.37. The concentration for half-maximal inhibition (IC50) at Cholinesterase is 15 µM; on Acetylcholinesterase [1] it was 41 µM. For the same compound, the inhibition on Acetylcholinesterase [2] turned out to be 0%.

Turning to `CC[C@@]1(c2cccc(O)c2)CCCCN(CCCCCCN2CCCC[C@@](CC)(c3cccc(O)c3)C2)C1`, the Ratio IC50 in the experiment listed under Mus musculus came to 0.098.

Consider `CC[C@@]1(c2cccc(O)c2)CCCCN(CCCCCCCCCCN2CCCC[C@@](CC)(c3cccc(O)c3)C2)C1`, for which, in the experiment filed under Mus musculus, the Ratio IC50 worked out at 1.8. Moreover, the IC50 on Acetylcholinesterase [4] is 5.8 µM. In addition, the inhibition is 98.4% on Acetylcholinesterase [2] and 95.8% on Acetylcholinesterase [3].

Turning to `CC[C@@]1(c2cccc(O)c2)CCCCN(CCN2CCCC[C@@](CC)(c3cccc(O)c3)C2)C1`, in the experiment listed under Mus musculus, the Ratio IC50 was found to be 0.0029.

`CC[C@@]1(c2cccc(O)c2)CCCCN(CCCCCCCN2CCCC[C@@](CC)(c3cccc(O)c3)C2)C1`: the Ratio IC50 in the experiment filed under Mus musculus was determined as 0.38.

As to `CC[C@@]1(c2cccc(O)c2)CCCCN(CCCN2CCCC[C@@](CC)(c3cccc(O)c3)C2)C1`, the Ratio IC50 in the experiment filed under Mus musculus came to 0.0031.

In the case of `CC[C@@]1(c2cccc(O)c2)CCCCN(CCCCCCCCCN2CCCC[C@@](CC)(c3cccc(O)c3)C2)C1`, the Ratio IC50 in the experiment filed under Mus musculus worked out at 2.6. Also, the IC50 at Acetylcholinesterase [4] was found to be 16.6 µM. Moreover, the inhibition at Acetylcholinesterase [2] was determined as 99.2%; on Acetylcholinesterase [3], 90.8%.

Turning to `CC[C@@]1(c2cccc(O)c2)CCCCN(CCCCCCCCCCCCN2CCCC[C@@](CC)(c3cccc(O)c3)C2)C1`, in the experiment filed under Mus musculus, the Ratio IC50 worked out at 2.4.

For `CC[N+](C)(CC)CCC[n+]1c(-c2ccccc2)c2cc(N)ccc2c2ccc(N)cc21`, the inhibition on Acetylcholinesterase [2] was determined as 98.6%; at Acetylcholinesterase [3], 85.6%.

For `CC[C@@]1(c2cccc(O)c2)CCCCN(CCCCN2CCCC[C@@](CC)(c3cccc(O)c3)C2)C1`, the Ratio IC50 in the experiment listed under Mus musculus stood at 0.0049.

As to `CC[C@@]1(c2cccc(O)c2)CCCCN(CCCCCCCCCCCN2CCCC[C@@](CC)(c3cccc(O)c3)C2)C1`, the Ratio IC50 in the experiment filed under Mus musculus was found to be 3.1.
